Results on two compounds are retold here after PubChem BioAssay AID463170 (The Scripps Research Institute Molecular Screening Center, 2010).

The structures appear in SMILES notation. Active and inactive are the calls of the source.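 The calls were made as follows: active = fold change of 10 or more over vehicle in p21 reporter light; inactive = fold change below 10.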

In this assay the target is Cyclin-dependent kinase inhibitor 1 (Homo sapiens) (UniProt P38936). The assay can be described thus: p21 (CDKN1A) degradation inhibitors, late-stage follow-up, selectivity assay for Wee1 degradation inhibitor project, cell-based, HeLa, luciferase fusion, luminescence, powder samples (AID 463170). Particulars: at 0.1 µM, stronger effect = higher value. In outline:
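Test system – transfected HeLa cells with p21-luciferase fusion · Technique – luciferase luminescence from the p21 fusion reporter · Repeats – four replicate wells per compound · Schedule – 20 h compound treatment, 37 °C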

Cyclin-dependent kinase inhibitor 1 (Homo sapiens), sequence (P38936 whole entry, looked up, the tested form may be a part): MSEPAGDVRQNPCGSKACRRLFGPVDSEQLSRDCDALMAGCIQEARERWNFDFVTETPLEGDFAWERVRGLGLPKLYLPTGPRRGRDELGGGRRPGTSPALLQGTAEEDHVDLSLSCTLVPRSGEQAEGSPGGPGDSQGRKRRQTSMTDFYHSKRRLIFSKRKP

Turning to `c1ccc2[nH]c(CNc3nc(N4CCOCC4)nc4c3ncn4-c3ccsc3)nc2c1`, the fold change is 2.23 (inactive). Consider `O=[N+]([O-])c1cccc2[nH]c(CNc3nc(N4CCOCC4)nc4c3ncn4-c3ccsc3)nc12`, for which the fold change is 3.41 (inactive).
